Source: ChEMBL document CHEMBL3045438, “Synthesis and fungicidal evaluation of novel chalcone-based strobilurin analogues” (2007)
Values after ≈ are worked out from the molar mass of the structure shown.

Assays:
Format in all cases: functional
[1] = test system: Pseudoperonospora cubensis; assay: Antifungal activity against Pseudoperonospora cubensis assessed as fungicidal activity at 200 mg/L (beneficial crop - cucumber)
Method in brief: (§1)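 In vivo preventive test on cucumber as host plant.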

Rhizoctonia solani = assay: Antifungal activity against Rhizoctonia solani assessed as fungicidal activity at 200 mg/L (beneficial crop - cucumber); method in brief: as §1
Botrytis cinerea = assay: Antifungal activity against Botryotinia fuckeliana assessed as fungicidal activity at 200 mg/L (beneficial crop - cucumber); method in brief: as §1
Podosphaera fuliginea [2] = assay: Antifungal activity against Podosphaera fuliginea assessed as fungicidal activity at 200 mg/L (beneficial crop - cucumber); method in brief: as §1
[3] = test system: Pseudoperonospora cubensis; assay: Antifungal activity against Pseudoperonospora cubensis in cucumber plants under greenhouse conditions assessed as fungicidal activity by in vivo assay; method in brief: as §1
Podosphaera fuliginea [4] = assay: Antifungal activity against Podosphaera fuliginea in cucumber plants under greenhouse conditions assessed as fungicidal activity by in vivo assay; method in brief: as §1

SMILES: CO/C=C(/C(=O)OC)c1ccccc1COc1cccc(C(=O)/C=C/c2ccccc2Cl)c1
- inhibition at 200 µg/mL [1]: 98%
- inhibition at 200 µg/mL (Rhizoctonia solani): 0%
- inhibition at 200 µg/mL (Botrytis cinerea): 0%
- inhibition at 200 µg/mL (Podosphaera fuliginea [2]): 94%
- EC90 [3]: 118.52 µg/mL (≈ 256 µM)

SMILES: CO/C=C(/C(=O)OC)c1ccccc1COc1cccc(C(=O)/C=C/c2ccc(C)c(C)c2)c1
- EC90 (Podosphaera fuliginea [4]): 139.47 µg/mL (≈ 305 µM)
- inhibition at 200 µg/mL [1]: 100%
- inhibition at 200 µg/mL (Rhizoctonia solani): 0%
- inhibition at 200 µg/mL (Botrytis cinerea): 0%
- inhibition at 200 µg/mL (Podosphaera fuliginea [2]): 92%

SMILES: CO/C=C(/C(=O)OC)c1ccccc1COc1cccc(C(=O)/C=C/c2cccc(F)c2)c1
- inhibition at 200 µg/mL [1]: 0%
- inhibition at 200 µg/mL (Rhizoctonia solani): 36%
- inhibition at 200 µg/mL (Botrytis cinerea): 10%
- inhibition at 200 µg/mL (Podosphaera fuliginea [2]): 0%

SMILES: CO/C=C(/C(=O)OC)c1ccccc1COc1ccccc1C(=O)/C=C/c1ccc(OC)c(OC)c1
- inhibition at 200 µg/mL [1]: 0%
- inhibition at 200 µg/mL (Rhizoctonia solani): 0%
- inhibition at 200 µg/mL (Botrytis cinerea): 0%
- inhibition at 200 µg/mL (Podosphaera fuliginea [2]): 0%

SMILES: CO/C=C(/C(=O)OC)c1ccccc1COc1cccc(C(=O)/C=C/c2ccc(OC)cc2)c1
- inhibition at 200 µg/mL [1]: 95%
- inhibition at 200 µg/mL (Rhizoctonia solani): 0%
- inhibition at 200 µg/mL (Botrytis cinerea): 0%
- inhibition at 200 µg/mL (Podosphaera fuliginea [2]): 0%

SMILES: CO/N=C(/C(=O)OC)c1ccccc1COc1ccccc1C [KRESOXIM-METHYL]
- EC90 (Podosphaera fuliginea [4]): 7.3 µg/mL (≈ 23.3 µM)
- inhibition at 200 µg/mL [1]: 100%
- inhibition at 200 µg/mL (Podosphaera fuliginea [2]): 100%
- EC90 [3]: 154.92 µg/mL (≈ 494 µM)

SMILES: CO/C=C(/C(=O)OC)c1ccccc1COc1ccc(C(=O)/C=C/c2cccc(OC)c2)cc1
- inhibition at 200 µg/mL [1]: 86%
- inhibition at 200 µg/mL (Rhizoctonia solani): 20%
- inhibition at 200 µg/mL (Botrytis cinerea): 0%
- inhibition at 200 µg/mL (Podosphaera fuliginea [2]): 0%

SMILES: CO/C=C(/C(=O)OC)c1ccccc1COc1cccc(C(=O)/C=C/c2ccco2)c1
- inhibition at 200 µg/mL [1]: 0%
- inhibition at 200 µg/mL (Rhizoctonia solani): 0%
- inhibition at 200 µg/mL (Botrytis cinerea): 16%
- inhibition at 200 µg/mL (Podosphaera fuliginea [2]): 0%

SMILES: CO/C=C(/C(=O)OC)c1ccccc1COc1ccc(C(=O)/C=C/c2ccc3c(c2)OCO3)cc1
- inhibition at 200 µg/mL [1]: 0%
- inhibition at 200 µg/mL (Rhizoctonia solani): 0%
- inhibition at 200 µg/mL (Botrytis cinerea): 0%
- inhibition at 200 µg/mL (Podosphaera fuliginea [2]): 0%

SMILES: CO/C=C(/C(=O)OC)c1ccccc1COc1ccc(C)cc1C(=O)/C=C/c1ccc(Cl)cc1
- inhibition at 200 µg/mL [1]: 89%
- inhibition at 200 µg/mL (Rhizoctonia solani): 0%
- inhibition at 200 µg/mL (Botrytis cinerea): 0%
- inhibition at 200 µg/mL (Podosphaera fuliginea [2]): 0%

SMILES: CO/C=C(/C(=O)OC)c1ccccc1COc1ccc(Cl)cc1C(=O)/C=C/c1ccc(OC)cc1
- inhibition at 200 µg/mL [1]: 0%
- inhibition at 200 µg/mL (Rhizoctonia solani): 0%
- inhibition at 200 µg/mL (Botrytis cinerea): 0%
- inhibition at 200 µg/mL (Podosphaera fuliginea [2]): 0%

SMILES: CO/C=C(/C(=O)OC)c1ccccc1COc1cccc(C(=O)/C=C/c2ccc3c(c2)OCO3)c1
- inhibition at 200 µg/mL [1]: 0%
- inhibition at 200 µg/mL (Rhizoctonia solani): 29%
- inhibition at 200 µg/mL (Botrytis cinerea): 0%
- inhibition at 200 µg/mL (Podosphaera fuliginea [2]): 0%

SMILES: CO/C=C(/C(=O)OC)c1ccccc1COc1cccc(C(=O)/C=C/c2cccc(C)c2)c1
- inhibition at 200 µg/mL [1]: 81%
- inhibition at 200 µg/mL (Rhizoctonia solani): 0%
- inhibition at 200 µg/mL (Botrytis cinerea): 0%
- inhibition at 200 µg/mL (Podosphaera fuliginea [2]): 0%

SMILES: CO/C=C(/C(=O)OC)c1ccccc1COc1cccc(C(=O)/C=C/c2ccccc2F)c1
- inhibition at 200 µg/mL [1]: 0%
- inhibition at 200 µg/mL (Rhizoctonia solani): 38%
- inhibition at 200 µg/mL (Botrytis cinerea): 0%
- inhibition at 200 µg/mL (Podosphaera fuliginea [2]): 0%

SMILES: CO/C=C(/C(=O)OC)c1ccccc1COc1cccc(C(=O)/C=C/c2ccccc2)c1
- inhibition at 200 µg/mL [1]: 96%
- inhibition at 200 µg/mL (Rhizoctonia solani): 0%
- inhibition at 200 µg/mL (Botrytis cinerea): 0%
- inhibition at 200 µg/mL (Podosphaera fuliginea [2]): 0%

SMILES: CO/C=C(/C(=O)OC)c1ccccc1COc1cccc(C(=O)/C=C/c2ccc(Cl)cc2Cl)c1
- inhibition at 200 µg/mL [1]: 54%
- inhibition at 200 µg/mL (Rhizoctonia solani): 30%
- inhibition at 200 µg/mL (Botrytis cinerea): 0%
- inhibition at 200 µg/mL (Podosphaera fuliginea [2]): 0%

SMILES: CO/C=C(/C(=O)OC)c1ccccc1COc1ccc(C(=O)/C=C/c2ccc(Br)cc2)cc1
- inhibition at 200 µg/mL [1]: 56%
- inhibition at 200 µg/mL (Rhizoctonia solani): 0%
- inhibition at 200 µg/mL (Botrytis cinerea): 0%
- inhibition at 200 µg/mL (Podosphaera fuliginea [2]): 0%

SMILES: CO/C=C(/C(=O)OC)c1ccccc1COc1ccc(C(=O)/C=C/c2ccc(OC)c(OC)c2)cc1
- inhibition at 200 µg/mL [1]: 11%
- inhibition at 200 µg/mL (Rhizoctonia solani): 0%
- inhibition at 200 µg/mL (Botrytis cinerea): 0%
- inhibition at 200 µg/mL (Podosphaera fuliginea [2]): 0%

SMILES: CO/C=C(/C(=O)OC)c1ccccc1COc1ccc(C(=O)/C=C/c2ccco2)cc1
- inhibition at 200 µg/mL [1]: 0%
- inhibition at 200 µg/mL (Rhizoctonia solani): 0%
- inhibition at 200 µg/mL (Botrytis cinerea): 0%
- inhibition at 200 µg/mL (Podosphaera fuliginea [2]): 0%

SMILES: CO/C=C(/C(=O)OC)c1ccccc1COc1cccc(C(=O)/C=C/c2cccc(Br)c2)c1
- inhibition at 200 µg/mL [1]: 99%
- inhibition at 200 µg/mL (Rhizoctonia solani): 0%
- inhibition at 200 µg/mL (Botrytis cinerea): 0%
- inhibition at 200 µg/mL (Podosphaera fuliginea [2]): 99%
- EC90 [3]: 113.64 µg/mL (≈ 224 µM)

SMILES: CO/C=C(/C(=O)OC)c1ccccc1COc1ccc(C(=O)/C=C/c2cccc(C)c2)cc1
- inhibition at 200 µg/mL [1]: 47%
- inhibition at 200 µg/mL (Rhizoctonia solani): 0%
- inhibition at 200 µg/mL (Botrytis cinerea): 0%
- inhibition at 200 µg/mL (Podosphaera fuliginea [2]): 0%

SMILES: CO/C=C(/C(=O)OC)c1ccccc1COc1ccc(C(=O)/C=C/c2c(F)cccc2Cl)cc1
- inhibition at 200 µg/mL [1]: 67%
- inhibition at 200 µg/mL (Rhizoctonia solani): 0%
- inhibition at 200 µg/mL (Botrytis cinerea): 0%
- inhibition at 200 µg/mL (Podosphaera fuliginea [2]): 0%

SMILES: CO/C=C(/C(=O)OC)c1ccccc1COc1ccccc1C(=O)/C=C/c1cccc(Br)c1
- inhibition at 200 µg/mL [1]: 78%
- inhibition at 200 µg/mL (Rhizoctonia solani): 0%
- inhibition at 200 µg/mL (Botrytis cinerea): 0%
- inhibition at 200 µg/mL (Podosphaera fuliginea [2]): 0%

SMILES: CO/C=C(/C(=O)OC)c1ccccc1COc1cccc(C(=O)/C=C/c2ccc(C)cc2)c1
- inhibition at 200 µg/mL [1]: 100%
- inhibition at 200 µg/mL (Rhizoctonia solani): 0%
- inhibition at 200 µg/mL (Botrytis cinerea): 0%
- inhibition at 200 µg/mL (Podosphaera fuliginea [2]): 97%

SMILES: CO/C=C(/C(=O)OC)c1ccccc1COc1ccccc1C(=O)/C=C/c1ccc(C)c(C)c1
- inhibition at 200 µg/mL [1]: 0%
- inhibition at 200 µg/mL (Rhizoctonia solani): 0%
- inhibition at 200 µg/mL (Botrytis cinerea): 0%
- inhibition at 200 µg/mL (Podosphaera fuliginea [2]): 0%

SMILES: CO/C=C(/C(=O)OC)c1ccccc1COc1cccc(C(=O)/C=C/c2ccc(N(C)C)cc2)c1
- inhibition at 200 µg/mL [1]: 0%
- inhibition at 200 µg/mL (Rhizoctonia solani): 32%
- inhibition at 200 µg/mL (Botrytis cinerea): 0%
- inhibition at 200 µg/mL (Podosphaera fuliginea [2]): 0%

SMILES: CO/C=C(/C(=O)OC)c1ccccc1COc1ccc(Cl)cc1C(=O)/C=C/c1ccc(Cl)cc1
- inhibition at 200 µg/mL [1]: 0%
- inhibition at 200 µg/mL (Rhizoctonia solani): 0%
- inhibition at 200 µg/mL (Botrytis cinerea): 21%
- inhibition at 200 µg/mL (Podosphaera fuliginea [2]): 86%

SMILES: CO/C=C(/C(=O)OC)c1ccccc1COc1cccc(C(=O)/C=C/c2ccccc2Br)c1
- inhibition at 200 µg/mL [1]: 100%
- inhibition at 200 µg/mL (Rhizoctonia solani): 31%
- inhibition at 200 µg/mL (Botrytis cinerea): 0%
- inhibition at 200 µg/mL (Podosphaera fuliginea [2]): 59%
